Screening results (PubChem)
A selection: hits, their analogues and other compounds. The true share with any hit is near 4%.
ABHD5-PLIN5 inh: ABHD5-PLIN5 interaction inhibitors, primary screen, cell lysate, split luciferase complementation, luminescence | actives 0.78% (n = 360,000) | Split G. princeps luciferase complementation, 4 h | inhibition, % at 4 µM | AID 602281, 2012 | Perilipin-5 (Homo sapiens) + 1-acylglycerol-3-phosphate O-acyltransferase ABHD5 (Homo …;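 active = inhibition above the mean inhibition across every tested compound plus 3 SD, cut at about 22% in these data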
UPR XBP1 act: activators of adaptive XBP1 UPR arm, primary screen, cell-based, CHO-XBP1 luciferase reporter, luminescence, uHTS; IRE1-XBP1 UPR activation; percent of tunicamycin response, DMSO as zero; activation, % at 20 µM; actives 0.33% (n = 330,000);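 active = versus positive control, 20 µM dose yields 30% or more activation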
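Material: IRE1-XBP1 luciferase reporter CHO line / Quantity: one thousand reporter cells per well / Buffer or medium: F12 with 10% serum / Compound: 20 µM single concentration, DMSO 1% / Times: 6 h treatment, 37 °C / Detection: Steady-Glo luciferase glow luminescence, 10 min after reagent addition / Benchmarks: tunicamycin high, DMSO low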
Granule exo inh: LAMP-1 surface exposure blockers, TALL-104 cells – cell-based, flow cytometry, MLPCN library, primary screen. TALL-104 LAMP-1 surface exposure; cells stimulated with thapsigargin and PMA. inhibition, % at 10 µM. actives 0.66% (n = 360,000);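 active = inhibition above about 55%, limit read from the data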
UPR CHOP act: activators of apoptotic CHOP UPR arm, primary screen, cell-based, CHO-CHOP luciferase reporter, luminescence, uHTS; UPR activation; percent of tunicamycin response over DMSO baseline; activation, % at 10 µM; actives 0.34% (n = 330,000); AID 449763, 2010;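 active = at 10 µM dose, activation of 40% or more, normalized to positive control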
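assay system = CHO CHOP reporter cells | amount = 500 CHO-CHOP cells per well | buffer or medium = F12 with 10% FBS | incubation = 16-18 h cell attachment, then 6 h compound exposure, 37 °C | detection = luminescence read with Steady-Glo | read-out = percent activation relative to tunicamycin control | controls = tunicamycin high control, DMSO low control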
Mdm2-MdmX inh: inhibitors of human Mdm2-MdmX association, primary screen, cell-based, luminescence, split luciferase, SaOS-2, uHTS; Protein Mdm4 (Homo sapiens) + E3 ubiquitin-protein ligase Mdm2 (Homo sapiens), …; SaOS-2 split-luciferase Mdm2/MdmX complementation; inhibition, % at 8 µM; actives 3% (n = 330,000); AID 485346, 2010;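 active = inhibition of at least 50% at 8 µM in the primary screen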
Target sequence (O15151 whole entry, looked up): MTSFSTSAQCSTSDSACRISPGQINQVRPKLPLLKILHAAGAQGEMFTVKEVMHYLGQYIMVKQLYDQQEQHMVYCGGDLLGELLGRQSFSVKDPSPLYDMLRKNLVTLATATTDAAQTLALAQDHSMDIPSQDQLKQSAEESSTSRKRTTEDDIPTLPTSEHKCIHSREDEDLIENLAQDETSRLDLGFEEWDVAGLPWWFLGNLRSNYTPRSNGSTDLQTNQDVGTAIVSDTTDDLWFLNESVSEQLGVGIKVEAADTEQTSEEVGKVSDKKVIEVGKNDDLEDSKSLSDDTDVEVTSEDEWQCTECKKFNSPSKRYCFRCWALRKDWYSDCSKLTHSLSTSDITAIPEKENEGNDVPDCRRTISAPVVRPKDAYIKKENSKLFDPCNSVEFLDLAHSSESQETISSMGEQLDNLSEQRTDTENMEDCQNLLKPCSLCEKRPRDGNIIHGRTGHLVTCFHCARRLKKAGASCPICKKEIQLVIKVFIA
Target sequence (Q00987 whole entry, looked up): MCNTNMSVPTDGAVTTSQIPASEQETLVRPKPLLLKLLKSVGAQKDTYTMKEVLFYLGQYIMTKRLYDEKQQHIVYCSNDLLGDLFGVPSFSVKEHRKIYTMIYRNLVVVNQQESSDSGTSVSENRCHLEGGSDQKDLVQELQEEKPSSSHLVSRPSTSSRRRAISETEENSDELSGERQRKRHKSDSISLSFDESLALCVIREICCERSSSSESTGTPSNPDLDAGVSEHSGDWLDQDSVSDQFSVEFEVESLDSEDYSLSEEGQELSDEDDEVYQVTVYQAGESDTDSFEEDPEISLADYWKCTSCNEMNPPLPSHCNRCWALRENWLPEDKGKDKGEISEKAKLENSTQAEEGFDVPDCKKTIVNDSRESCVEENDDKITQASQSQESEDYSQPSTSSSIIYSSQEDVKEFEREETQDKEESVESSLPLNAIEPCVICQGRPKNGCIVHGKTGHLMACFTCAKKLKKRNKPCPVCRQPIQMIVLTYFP
Mdm2 MdmX conf: Mdm2-MdmX complex disruptors, retested hits, confirmation, luminescence, single concentration | shares compounds with Mdm2-MdmX inh | Mdm2-MdmX binding, luminescent assay | inhibition, % at 8 µM | actives 55% (n = 10,000); in the data active = inhibition above about 40%
FLuc counter: full-length luciferase signal inhibition, confirmation, counter-screen for Mdm2/MdmX interaction inhibitor project, cell-based, single concentration, SaOS-2; actives 77% (n = 6,200); inhibition, % at 8 µM; SaOS-2 full-length luciferase counterscreen, luminescence; AID 504607, 2011; shares compounds with Mdm2-MdmX inh;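 active = mean inhibition at 8 µM reaching about 37%, which flags the compound as non-specific, limit read from the data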;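 note: p53-null SaOS-2 cells with luciferase driven by a doxycycline-inducible promoter; compound on cells about two nights before reading with doxycycline added after day one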
Of the large screens only hits and unclear results are named; the others gave an inactive call (follow-up assays come after a bar, where shown); ! = repeats disagree.

COc1cc2c(C#N)c(N3CCN(c4ccccc4OC)CC3)nc(N)c2c(N)n1	Mdm2-MdmX inh 75 | Mdm2 MdmX conf inactive
CCC(=O)NC(c1cc(Cl)c2cccnc2c1O)C(C)C (centres undefined)	Mdm2-MdmX inh 52.6 | Mdm2 MdmX conf 53.2 | FLuc counter inactive
O=C(Nc1cccc(S(=O)(=O)N2CCCCC2)c1)c1ccccc1NS(=O)(=O)c1ccc(F)cc1	Mdm2-MdmX inh 89 | Mdm2 MdmX conf 71 | FLuc counter 111
COCCNC(=O)C1(C)CCN(C(=O)c2cc(C(C)(C)C)nn2C)C1 (centres undefined)	none (no result: UPR XBP1 act, UPR CHOP act, Mdm2-MdmX inh)
O=C(NNc1nc2ccc(Cl)cc2s1)c1cc(-c2cccs2)nc2ccccc12	Mdm2-MdmX inh 52.7 | Mdm2 MdmX conf 62.0 | FLuc counter 61.0
COc1cc(C(=O)C(=O)c2ccc(OC)c(OC)c2)ccc1O	none (no result: UPR XBP1 act, UPR CHOP act, Mdm2-MdmX inh)
Nc1nc(-c2cccs2)cs1	none
COc1ccccc1N1CCN(C(=O)COc2ccc(Cl)cc2Br)CC1	Mdm2-MdmX inh 57.1 | Mdm2 MdmX conf inactive | FLuc counter 59.6
O=C(COC(=O)COc1ccc(Cl)cc1)NCc1ccc2c(c1)OCO2	none
O=C(O)c1ccccc1P(=O)(c1ccccc1)c1ccccc1	none
CSc1ncccc1C(=O)OCC(=O)c1ccc2c(c1)NC(=O)CO2	Mdm2-MdmX inh 68 | Mdm2 MdmX conf inactive
O=C(NCc1cc(C(F)(F)F)ccc1Cl)c1cccc2c1C(=O)c1ccc(Cl)cc1S2(=O)=O	Mdm2-MdmX inh 54 (no result: ABHD5-PLIN5 inh, Granule exo inh) | Mdm2 MdmX conf inactive
Cc1ccc(C)c(NNC(N)=S)c1	none
CN1CCN(C(c2ccc(Cl)cc2)c2cc(Cl)c3cccnc3c2O)CC1 (centres undefined)	Mdm2-MdmX inh 72.8 | Mdm2 MdmX conf 71.5 | FLuc counter 37.8
CN[C@H]1CCc2cc(OC)c(OC)c(OC)c2-c2ccc(N(C)CC(OC)OC)c(=O)cc21	Mdm2-MdmX inh 71 | Mdm2 MdmX conf 49 | FLuc counter 66
CC(C)(C)c1ccc(C(=O)NCCCN2CCN(CCCNC(=O)c3ccc(C(C)(C)C)cc3)CC2)cc1	Mdm2-MdmX inh 95 | Mdm2 MdmX conf 95 | FLuc counter 57
O=C(NC1CCCC1)c1cccc2c1C(=O)c1ccc(/C=C/c3ccccc3)cc1S2(=O)=O	none
CCCCCCCCn1c2c(c(=N)c3ccccc31)CCC2	Mdm2-MdmX inh 85 | Mdm2 MdmX conf 86 | FLuc counter inactive
CCC(C)NC(=O)CSc1ccc(S(=O)(=O)N(C)C2CCCCC2)cn1 (centres undefined)	none
Cc1ccccc1OC1C(=O)N(CC2CCCO2)C1c1ccc2c(c1)OCO2 (centres undefined)	none
CC1C(=O)N2CCCc3cc(NS(C)(=O)=O)cc1c32 (centres undefined)	none
O=[N+]([O-])c1ccc(Nc2ccccc2)c2nonc12	none
CCn1c(NC(=O)c2ccc(COc3ccc(C)cc3[N+](=O)[O-])o2)nc2ccccc21	Mdm2-MdmX inh 59 | Mdm2 MdmX conf 42 | FLuc counter 94
CCCN(CCC)CCCNC(=O)c1cn(CC)c2ccc(S(=O)(=O)N3CCc4ccccc4C3)cc2c1=O	Mdm2-MdmX inh 74.8 | Mdm2 MdmX conf inactive | FLuc counter 63.3
O=C(CC1C[C@H](C(=O)N2CCOCC2)[C@@]2(CCC3CCCC3)c3[nH]c4ccccc4c3CCN2C1=O)NCC12CC3CC(CC(C3)C1)C2 (some centres undefined)	Mdm2-MdmX inh 84.0 | Mdm2 MdmX conf 67.8 | FLuc counter 37.6
COc1ccc2cc(/C=C/C(=O)c3ccco3)c(Cl)nc2c1	none (no result: ABHD5-PLIN5 inh, Granule exo inh)
CCOc1ccccc1NC(=O)c1cccc(NC(=O)c2ccco2)c1	Mdm2-MdmX inh 62.3 | Mdm2 MdmX conf 67.1 | FLuc counter 63.5
COc1ccc(/C=N\NC(=O)c2ccccc2F)cc1COc1ccc(F)cc1F	Mdm2-MdmX inh 57.9 | Mdm2 MdmX conf 76.1 | FLuc counter 65.7
Cc1noc(C)c1-c1ccc2ncnc(NCC3CCCCN3C)c2c1 (centres undefined)	Mdm2-MdmX inh 72 | Mdm2 MdmX conf 47 | FLuc counter 73
Cn1nc(C(=O)Nc2cccc(S(=O)(=O)N3CCCCC3)c2)c2ccccc2c1=O	Mdm2-MdmX inh 63 | Mdm2 MdmX conf 53 | FLuc counter 83
CSc1ccccc1C(=O)Nc1nc2ccccc2[nH]1	none
Cc1ncc(/C=C2\C(=O)Nc3ccccc32)[nH]1	none (no result: ABHD5-PLIN5 inh, Granule exo inh)
Cc1cc(Cl)ccc1N=c1ssnc1Cl	none
CCOC(=O)c1cc(-c2ccc(C)cc2)n(CCC(=O)NCCCOC)c1C	none
Cn1c(=O)c(/C(N)=N/OC(=O)c2ccccc2)cn(-c2ccccc2)c1=O	Mdm2-MdmX inh 58 | Mdm2 MdmX conf inactive
CCN(CC)CCNc1nc(-n2nc(C)cc2C)nc2sc3c(c12)CC(C)(C)OC3	Mdm2-MdmX inh 61.1 | Mdm2 MdmX conf inactive
CCN1CCN(C(c2cc3cccc(C)c3[nH]c2=O)c2nnnn2Cc2ccccc2)CC1 (centres undefined)	none
O=C(Cc1ccc(S(=O)(=O)N2CCOCC2)s1)Nc1ccccc1Br	Mdm2-MdmX inh 66 | Mdm2 MdmX conf inactive
COc1ccc(N(CC(=O)NCCc2ccc(OC)c(OC)c2)S(=O)(=O)c2c(C)noc2C)cc1	none
O=C(Nc1cc(C(F)(F)F)cc(C(F)(F)F)c1)Nc1cnn(-c2ccc([N+](=O)[O-])cc2)c1C(F)(F)F	Mdm2-MdmX inh 100 | Mdm2 MdmX conf 93 | FLuc counter 60
Cc1cc(C)n(-c2nc(NCCCN(C)C)c3c4c(sc3n2)COC(C)(C)C4)n1	none
Cc1ccc(S(=O)(=O)c2nc(-c3ccccc3)oc2NCc2cccnc2)cc1	none
COc1ccc(N(CC(=O)NC2CCCCC2)C(=O)c2ccc(C)s2)cc1OC	none
COc1cc(C(=O)N(CCc2ccccc2)C2CC3CCC(C2)N3C)cc(OC)c1OC (centres undefined)	none
COc1cccc2sc(N(CCN(C)C)C(=O)c3ccc4c(c3)CCCC4)nc12	none
